Experimental data published in ChEMBL document CHEMBL1287656, “New octahydroquinazoline derivatives: synthesis and hypotensive activity” (Eur J Med Chem, 2010).
The source made the active and inactive calls. The rule behind the calls is not given here.

What was measured:
Rattus norvegicus [1] = test: Hypotensive activity in anaesthetized albino rat assessed as change in systolic arterial blood pressure at 5 mg/kg, ip up to 60 mins; type: functional, organism-based; set-up: dose 5 mg/kg
How it was run: (§1)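 Male adult albino rats (groups of 6) anaesthetised with urethane 1.75–2.0 g/Kg i.p. Test agent given i.p. at 5 mg/Kg, dissolved in tween 80 and diluted 1:3 with distilled water. A solvent-treated group served as control. Arterial pressure was recorded via a cannula and pressure transducer on a chart oscillograph at 5, 15, 30 and 60 min. Statistics by one-way ANOVA or unpaired t test.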

Rattus norvegicus [2] = test: Hypotensive activity in anaesthetized albino rat assessed as change in diastolic arterial blood pressure at 5 mg/kg, ip up to 60 mins; type: functional, organism-based; set-up: dose 5 mg/kg; how it was run: as §1
Rattus norvegicus [3] = test: Hypotensive activity in anaesthetized albino rat assessed as reduction of adrenaline-induced increase in systolic arterial blood pressure at 3 ug/kg, iv administered 30 mins before adrenaline challenge measured after 1 hr relative to control; type: functional; set-up: scale not given: the % may be the effect or the level left
How it was run: (§2)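 Anaesthetised male albino rats (urethane 1.75–2.0 g/Kg i.p.; n=6 per group). Adrenaline (3/Kg i.v.) pressor response was recorded alone, 30 min before i.p. injection of the test agent (5 mg/Kg in tween 80/water). The adrenaline challenge was repeated 30 min and 1 h after dosing. Systolic and diastolic pressure were recorded via a cannulated artery and transducer.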

Rattus norvegicus [4] = test: Toxicity in anaesthetized albino rat assessed as change in heart rate at 60 mg/kg, ip after 5 mins relative to control; type: organism-based; set-up: dose 60 mg/kg, route intraperitoneal; details: in vivo
Rattus norvegicus [5] = test: Toxicity in anaesthetized albino rat assessed as change in heart rate at 5 mg/kg, ip after 5 mins relative to control; type: organism-based; set-up: dose 5 mg/kg, route intraperitoneal; details: in vivo
How it was run: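 Urethane-anaesthetised (1.75–2.0 g/Kg i.p.) male albino rats, 6 per group, received 5 mg/Kg i.p. in tween 80/distilled water (1:3); solvent-treated controls. Heart rate was taken from a lead II ECG at 5 min after injection (also 15, 30, 60 min). Analysed by ANOVA or unpaired t test.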

Rattus norvegicus [6] = test: Toxicity in anaesthetized albino rat assessed as change in heart rate at 30 mg/kg, ip after 5 mins relative to control; type: organism-based; set-up: dose 30 mg/kg, route intraperitoneal; details: in vivo
Rattus norvegicus [7] = test: Hypotensive activity in anaesthetized albino rat assessed as change in systolic arterial blood pressure at 5 mg/kg, ip after 5 mins relative to control; type: functional; details: route intraperitoneal; how it was run: as §1
Rattus norvegicus [8] = test: Hypotensive activity in anaesthetized albino rat assessed as change in diastolic arterial blood pressure at 5 mg/kg, ip after 30 mins relative to control; details: route intraperitoneal
Rattus norvegicus [9] = test: Hypotensive activity in anaesthetized albino rat assessed as reduction of adrenaline-induced increase in diastolic arterial blood pressure at 3 ug/kg, iv administered 30 mins before adrenaline challenge measured after 30 mins relative to control; type: functional; set-up: scale not given: the % may be the effect or the level left; how it was run: as §2
Rattus norvegicus [10] = test: Toxicity in anaesthetized albino rat assessed as change in heart rate at 15 mg/kg, ip after 5 mins relative to control; type: organism-based; set-up: dose 15 mg/kg, route intraperitoneal; details: in vivo
Rattus norvegicus [11] = test: Hypotensive activity in anaesthetized albino rat assessed as change in diastolic arterial blood pressure at 60 mg/kg, ip after 5 mins relative to control; type: functional; details: route intraperitoneal
Rattus norvegicus [12] = test: Hypotensive activity in anaesthetized albino rat assessed as change in systolic arterial blood pressure at 5 mg/kg, ip after 15 mins relative to control; details: route intraperitoneal
Rattus norvegicus [13] = test: Hypotensive activity in anaesthetized albino rat assessed as change in systolic arterial blood pressure at 5 mg/kg, ip after 60 mins relative to control; details: route intraperitoneal
Rattus norvegicus [14] = test: Hypotensive activity in anaesthetized albino rat assessed as reduction of adrenaline-induced increase in systolic arterial blood pressure at […], iv administered 30 mins before adrenaline challenge measured after 30 mins relative to control; type: functional; set-up: scale not given: the % may be the effect or the level left; how it was run: as §2
Rattus norvegicus [15] = test: Hypotensive activity in anaesthetized albino rat assessed as change in diastolic arterial blood pressure at 5 mg/kg, ip after 15 mins relative to control; details: route intraperitoneal
Rattus norvegicus [16] = test: Hypotensive activity in anaesthetized albino rat assessed as change in diastolic arterial blood pressure at 5 mg/kg, ip after 5 mins relative to control; type: functional; details: route intraperitoneal; how it was run: as §1
Rattus norvegicus [17] = test: Hypotensive activity in anaesthetized albino rat assessed as reduction of adrenaline-induced increase in diastolic arterial blood pressure at 3 ug/kg, iv administered 30 mins before adrenaline challenge measured after 1 hr relative to control; type: functional; set-up: scale not given: the % may be the effect or the level left; how it was run: as §2
Rattus norvegicus [18] = test: Hypotensive activity in anaesthetized albino rat assessed as change in systolic arterial blood pressure at 15 mg/kg, ip; type: functional, organism-based; set-up: dose 15 mg/kg; details: TDE = time-dependent effect
Rattus norvegicus [19] = test: Hypotensive activity in anaesthetized albino rat assessed as change in diastolic arterial blood pressure at 5 mg/kg, ip; details: TDE = time-dependent effect

Row | Structure (SMILES) | Activity (Rattus norvegicus [1]) | Activity (Rattus norvegicus [2]) | Activity (Rattus norvegicus [3]) | Activity (Rattus norvegicus [4]) | Activity (Rattus norvegicus [5]) | Activity (Rattus norvegicus [6]) | Activity (Rattus norvegicus [7]) | Activity (Rattus norvegicus [8]) | Activity (Rattus norvegicus [9]) | Activity (Rattus norvegicus [10]) | Activity (Rattus norvegicus [11]) | Activity (Rattus norvegicus [12]) | Activity (Rattus norvegicus [13]) | Activity (Rattus norvegicus [14]) | Activity (Rattus norvegicus [15]) | Activity (Rattus norvegicus [16]) | Activity (Rattus norvegicus [17]) | Activity (Rattus norvegicus [18]) | Activity (Rattus norvegicus [19])
1 | CC1(C)CC(=O)C2=C(C1)N(c1ccc(Cl)cc1)CN(c1ccc(OCC(=O)N/N=C/c3cccc([N+](=O)[O-])c3)cc1)C2 | inactive | inactive | – | – | – | – | – | – | – | – | – | – | – | – | – | – | – | – | –
2 | COc1cc2nc(N3CCN(C(=O)c4ccco4)CC3)nc(N)c2cc1OC [PRAZOSIN] | – | – | 0% | -5.1% | 30% | 16% | -20.8% | -27.7% | -8% | 26% | -38.8% | -29.2% | -33.3% | -11% | -22.22% | -22.22% | 0% | – | –
3 | Cc1ccc(N2CC3=C(CC(C)(C)CC3=O)N(c3ccc(Cl)cc3)C2)cc1 | – | – | 0% | 0% | 0% | 0% | 0% | -6.25% | -8% | 0% | -18.7% | 0% | -6% | -11% | 0% | 0% | 0% | tde | tde
4 | CC1(C)CC(=O)C2=C(C1)N(c1ccc(Cl)cc1)CN(c1ccc(F)cc1)C2 | inactive | inactive | – | – | – | – | – | – | – | – | – | – | – | – | – | – | – | – | –
5 | CC1(C)CC(=O)C2=C(C1)N(c1ccc(Cl)cc1)CN(c1ccc(OCC(=O)N/N=C/c3ccc(Cl)cc3Cl)cc1)C2 | inactive | inactive | – | – | – | – | – | – | – | – | – | – | – | – | – | – | – | – | –
6 | CC1(C)CC(=O)C2=C(C1)N(c1ccc(Cl)cc1)CN(c1ccc(OCC(=O)N/N=C/c3ccc(Cl)cc3)cc1)C2 | inactive | inactive | – | – | – | – | – | – | – | – | – | – | – | – | – | – | – | – | –
7 | CC1(C)CC(=O)C2=C(C1)N(c1ccc(Cl)cc1)CN(c1ccc(O)cc1)C2 | – | – | 17% | – | 0% | 0% | 0% | 0% | 10% | 0% | -5% | 0% | -3% | 17% | 0% | 0% | 16% | – | –
8 | Cc1ccc(/C=N/NC(=O)COc2ccc(N3CC4=C(CC(C)(C)CC4=O)N(c4ccc(Cl)cc4)C3)cc2)cc1 | – | – | -22% | -6.3% | -2% | -6.3% | -17.8% | -29.16% | -19% | -5% | -37.5% | -21.4% | -39.3% | -11% | -25% | -25% | -28.5% | – | –
9 | CC1(C)CC(=O)C2=C(C1)N(c1ccc(Cl)cc1)CN(c1ccc(OCC(=O)N/N=C/c3cccc(Br)c3)cc1)C2 | inactive | inactive | – | – | – | – | – | – | – | – | – | – | – | – | – | – | – | – | –
10 | COc1cccc(/C=N/NC(=O)COc2ccc(N3CC4=C(CC(C)(C)CC4=O)N(c4ccc(Cl)cc4)C3)cc2)c1 | inactive | inactive | – | – | – | – | – | – | – | – | – | – | – | – | – | – | – | – | –
11 | CC1(C)CC(=O)C2=C(C1)N(c1ccc(Cl)cc1)CN(c1ccccc1F)C2 | inactive | inactive | – | – | – | – | – | – | – | – | – | – | – | – | – | – | – | – | –
12 | CC1(C)CC(=O)C2=C(C1)N(c1ccc(Cl)cc1)CN(c1ccc(Cl)cc1)C2 | – | – | – | 6% | 0% | 6% | 17.8% | 28% | – | 0% | 28% | 23% | 32.4% | – | 25% | 18.2% | – | tde | tde
13 | CC1(C)CC(=O)C2=C(C1)N(c1ccc(Cl)cc1)CN(c1ccc(OCC(=O)NN)cc1)C2 | inactive | inactive | – | – | – | – | – | – | – | – | – | – | – | – | – | – | – | – | –
14 | CC1(C)CC(=O)C2=C(C1)N(c1ccc(Cl)cc1)CN(c1ccc(OCC(=O)N/N=C/c3ccc(Br)cc3)cc1)C2 | inactive | inactive | – | – | – | – | – | – | – | – | – | – | – | – | – | – | – | – | –
15 | CC1(C)CC(=O)C2=C(C1)N(c1ccc(Cl)cc1)CN(c1ccccc1)C2 | – | – | 0% | 12% | 0% | 6.25% | 0% | -7.7% | -9% | 0% | -7.7% | 0% | -6% | -7% | 0% | 0% | 0% | tde | tde
16 | CCOC(=O)COc1ccc(N2CC3=C(CC(C)(C)CC3=O)N(c3ccc(Cl)cc3)C2)cc1 | inactive | inactive | – | – | – | – | – | – | – | – | – | – | – | – | – | – | – | – | –
17 | COc1ccc(/C=N/NC(=O)COc2ccc(N3CC4=C(CC(C)(C)CC4=O)N(c4ccc(Cl)cc4)C3)cc2)cc1 | inactive | inactive | – | – | – | – | – | – | – | – | – | – | – | – | – | – | – | – | –
18 | CC1(C)CC(=O)C2=C(C1)N(c1ccc(Cl)cc1)CN(c1ccc(OCC(=O)N/N=C/c3ccccc3)cc1)C2 | – | – | -7% | 0% | 0% | 0% | -19% | -15% | -6% | -4% | -20% | -13% | -13% | -7% | -10% | -10% | -7% | – | –
19 | CC1(C)CC(=O)C2=C(C1)N(c1ccc(Cl)cc1)CN(c1ccc(OCC(=O)N/N=C/c3ccccc3Cl)cc1)C2 | inactive | inactive | – | – | – | – | – | – | – | – | – | – | – | – | – | – | – | – | –
20 | CC1(C)CC(=O)C2=C(C1)N(c1ccc(Cl)cc1)CN(c1ccc(OCC(=O)N/N=C/c3ccc([N+](=O)[O-])cc3)cc1)C2 | – | – | -5% | -6.2% | 0% | -2.1% | -13% | -31.25% | -9% | -2.1% | -31.25% | -17% | -26.5% | -10% | -25% | -12.5% | -9% | – | –
21 | CC1(C)CC(=O)C2=C(C1)N(c1ccc(Cl)cc1)CN(c1ccc(Br)cc1)C2 | inactive | inactive | – | – | – | – | – | – | – | – | – | – | – | – | – | – | – | – | –
